Test results: ChEMBL document CHEMBL1165934, “Synthesis and in vitro toxicity of 4-MTA, its characteristic clandestine synthesis byproducts and related sulfur substituted alpha-alkylthioamphetamines” (Bioorg Med Chem, 2010)
pEC50, pIC50: −log10 of the molar value.

Columns and labels:
[1] = system: HEK293; assay: Cytotoxicity against human HEK293 cells assessed as cell viability after 48 hrs by neutral red assay; format: cell-based; settings: HEK293, 48 h
How it was run: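 HEK293 cells grown in DMEM with 10% FBS and 2 mM L-glutamine. Seeded at 5x10^4 cells/well and grown to sub-confluence (24-36 h), then exposed 48 h. Neutral red dye was added for 3 ± 1 h, then solubilised in 50% ethanol-1% acetic acid. A540 read with A690 background. Viability was taken as % of vehicle. pEC50 came from a sigmoidal fit (Hill slope 1) over 4 concentrations, triplicate, two independent days.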

[2] = system: HEK293; assay: Cytotoxicity against human HEK293 cells over expressing human SERT assessed as cell viability after 48 hrs by neutral red assay; format: cell-based; settings: HEK293, 48 h
How it was run: (§1)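 Stably transfected HEK293 lines, passage ≤30, kept in DMEM with 10% FBS, 2 mM L-glutamine and Geneticin. Cells seeded at 5x10^4/well and grown to sub-confluence (24-36h), then exposed 48h. Neutral red uptake for 3 ± 1 h, then ethanol/acetic acid solubilisation, A540 minus 690 nm. Viability taken relative to vehicle. Range 1 µM-1 mM, 4 concentrations in triplicate on two independent days. pEC50 from sigmoidal fit (Hill slope 1).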

[3] = system: HEK293; assay: Cytotoxicity against human HEK293 cells over expressing human NET assessed as cell viability after 48 hrs by neutral red assay; format: cell-based; settings: HEK293, 48 h; how it was run: as §1
[4] = system: HEK293; assay: Cytotoxicity against human HEK293 cells over expressing human DAT assessed as cell viability after 48 hrs by neutral red assay; format: cell-based; settings: HEK293, 48 h; how it was run: as §1
[5] = system: PC-12; assay: Cytotoxicity against rat PC12 cells assessed as cell viability after 48 hrs by neutral red assay; format: cell-based; settings: PC-12, 48 h
How it was run: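 PC-12 (rat pheochromocytoma) cells on collagen were differentiated 7 days with 100 ng/ml NGF in low-serum DMEM/F12. Seeded at 5x10^4/well, then exposed 48h. Neutral red uptake for 3 ± 1 h, solubilised, A540 (690 nm background). Viability taken against vehicle. Tested 1 µM-1 mM, 4 concentrations in triplicate on two independent days. pEC50 by sigmoidal non-linear regression (Hill slope 1).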

[6] = system: SH-SY5Y; assay: Cytotoxicity against human SH-SY5Y cells assessed as cell viability after 48 hrs by neutral red assay; format: cell-based
How it was run: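 SH-SY5Y grown in DMEM/F12 (1:1) with 10% FBS, 1 mM pyruvate, 2 mM glutamine and 0.1 mM non-essential amino acids, at 37 °C. Seeded 5x10^4 cells/well, treated 48 h, then neutral red uptake for 3 ± 1 h. Absorbance read at 540 nm (690 nm background). Viability was expressed as % of vehicle-treated cells. pEC50 came from a nonlinear sigmoidal fit (Hill slope 1), with 4 concentrations in triplicate on two separate days.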

[7] = system: PC-12; assay: Cytotoxicity against rat PC12 cells assessed as cell viability at 1 mM after 48 hrs by neutral red assay; format: cell-based; settings: pc-12, 48 h, 1000 µM
How it was run: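 Undifferentiated PC-12 cells (rat pheochromocytoma) were seeded at 5x10^4 on collagen and differentiated for seven days with 100 ng/ml NGF in low-serum DMEM/F12. They were then exposed for 48 h to single concentrations. Neutral red staining lasted 3 ± 1 h, with absorbance at 540 nm (690 nm background). Viability was taken as % of vehicle, and each concentration was compared with untreated cells by one-way ANOVA.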

[8] = target: Sodium-dependent serotonin transporter (Homo sapiens, UniProt P31645); assay: Binding affinity to human SERT
Sodium-dependent serotonin transporter, sequence (P31645 whole entry): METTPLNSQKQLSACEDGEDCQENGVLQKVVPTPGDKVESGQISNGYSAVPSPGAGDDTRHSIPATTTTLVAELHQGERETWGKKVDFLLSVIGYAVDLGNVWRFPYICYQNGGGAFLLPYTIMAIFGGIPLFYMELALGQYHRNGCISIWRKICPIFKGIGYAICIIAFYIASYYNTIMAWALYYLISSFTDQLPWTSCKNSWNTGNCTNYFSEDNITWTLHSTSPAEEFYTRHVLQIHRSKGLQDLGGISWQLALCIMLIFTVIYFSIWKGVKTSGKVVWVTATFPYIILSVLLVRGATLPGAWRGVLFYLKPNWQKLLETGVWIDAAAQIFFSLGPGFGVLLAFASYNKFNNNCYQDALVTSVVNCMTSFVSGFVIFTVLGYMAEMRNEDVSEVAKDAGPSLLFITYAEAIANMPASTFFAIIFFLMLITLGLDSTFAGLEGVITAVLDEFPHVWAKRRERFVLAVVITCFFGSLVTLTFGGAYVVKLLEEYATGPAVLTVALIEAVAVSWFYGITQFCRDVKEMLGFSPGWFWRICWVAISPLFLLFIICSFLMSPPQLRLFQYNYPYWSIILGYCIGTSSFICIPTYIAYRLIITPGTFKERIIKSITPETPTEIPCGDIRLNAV

[9] = Selectivity ratio of IC50 for SERT to IC50 for DAT
[10] = Selectivity ratio of IC50 for SERT to IC50 for NET

CSc1ccc(CC(N)Cc2ccc(SC)cc2)cc1
pEC50 [1]: 4.65
pEC50 [2]: 4.61
pEC50 [3]: 3.90
pEC50 [4]: 4.60
pEC50 [5]: 3.20
pEC50 [6]: 4.73
Activity [7]: Toxic

CC(N)Cc1ccc2c(c1)OCO2 (configuration not stated) [TENAMFETAMINE]
pIC50 [8]: 6.32
pEC50 [2]: 3.16
pEC50 [3]: 3.23
pEC50 [4]: 2.23

CCc1nc(Cc2ccc(SC)cc2)c(C)cc1-c1ccc(SC)cc1
pEC50 [1]: 4.73
pEC50 [2]: 4.46
pEC50 [3]: 4.53
pEC50 [4]: 4.57
pEC50 [5]: 4.53
pEC50 [6]: 3.75

CSc1ccc(CC(C)NC=O)cc1 (configuration not stated)
pEC50 [1]: 2.54
pEC50 [2]: 2.87
pEC50 [3]: 3.43
pEC50 [4]: 2.64
pEC50 [5]: < 2.00
pEC50 [6]: < 2.00
Activity [7]: Non-toxic

CNC(C)Cc1ccc2c(c1)OCO2 (configuration not stated) [MIDOMAFETAMINE]
pEC50 [2]: 3.31
pEC50 [3]: 2.81
pEC50 [4]: 2.71

CSc1ccc(Cc2ccncn2)cc1
pEC50 [1]: 5.03
pEC50 [2]: 4.78
pEC50 [3]: 4.20
pEC50 [4]: 4.93
pEC50 [5]: 4.17
pEC50 [6]: 2.53

CCNC(Cc1ccc(SC)cc1)Cc1ccc(SC)cc1
pEC50 [1]: 4.77
pEC50 [2]: 4.59
pEC50 [3]: 3.58
pEC50 [4]: 4.57
pEC50 [5]: 3.64
pEC50 [6]: 4.86
Activity [7]: Toxic

CSc1ccc(CC(Cc2ccc(SC)cc2)NC=O)cc1
pEC50 [2]: 4.30
pEC50 [3]: 3.34
pEC50 [4]: 4.06
pEC50 [5]: 4.42
pEC50 [6]: 4.49

CCC(Cc1ccc(SC)cc1)NC (configuration not stated)
pEC50 [2]: 4.26
pEC50 [3]: 4.18
pEC50 [4]: 3.38

CSc1ccc(CC(C)NC(C)Cc2ccc(SC)cc2)cc1 (configuration not stated)
pEC50 [1]: 4.79
pEC50 [2]: 4.59
pEC50 [3]: 4.60
pEC50 [4]: 4.58
pEC50 [5]: 4.56
pEC50 [6]: 4.65

CCC(Cc1ccc(SC)cc1)NC=O (configuration not stated)
pEC50 [1]: 4.21
pEC50 [2]: 4.19
pEC50 [3]: 4.10
pEC50 [4]: 2.95
pEC50 [5]: 3.13
pEC50 [6]: < 2.00
Activity [7]: Toxic

CSc1ccc(CC(Cc2ccc(SC)cc2)NC(C)=O)cc1
pEC50 [1]: 4.30
pEC50 [2]: 4.41
pEC50 [3]: 4.59
pEC50 [4]: 4.08
pEC50 [5]: 2.38
pEC50 [6]: 3.22
Activity [7]: Non-toxic

CSc1ccc(CC(C)N)cc1 (configuration not stated) [4-METHYLTHIOAMPHETAMINE]
Ratio IC50 [9]: 3070
Ratio IC50 [10]: 2370
pEC50 [2]: 4.65
pEC50 [3]: 4.65
pEC50 [4]: 4.38
pEC50 [5]: 3.53
pEC50 [6]: 3.29

CSc1ccc(C/C(C)=N/O)cc1
pEC50 [1]: 2.52
pEC50 [2]: 3.67
pEC50 [3]: 2.76
pEC50 [4]: 4.17
pEC50 [5]: 3.11
pEC50 [6]: 3.47
Activity [7]: Toxic
